Screening results from PubChem BioAssay.
In the library only some 4.9% were active in any assay of this set; here they are far more common.
RAM inhibit – inhibitors of the yeast RAM network; S. cerevisiae dse1pr::URA3 reporter, 5-FOA growth OD615, 2 d; analog-sensitive cbk1-as2 kinase mutant strain; 1.8% of 190,000 active; AID 868; inhibition, % at 50 µM;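 active means inhibition above a set limit, 3 SD over mean compound inhibition, cut at about 8.4% in these data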;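 further: inhibition rescues growth on 5-FOA so higher OD means more RAM inhibition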
NPY2 pot ag – human NPY-Y2 potentiation or agonism, primary screen | P49146 | 0.45% of 220,000 active | activation, % at 3.6 µM | cells expressing NPY-Y2, potentiator/agonist read-out; in the data active means activation above about 27%;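 further: cells stimulated with NPY near EC25 plus isoproterenol at EC100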
NPY-Y1 PAM-ag – human NPY-Y1 potentiation or agonism, primary screen | P25929 | 0.37% of 220,000 active | activation, % at 3.6 µM | AID 1304 | NPY-Y1 expressing cells, potentiator/agonist activation; in the data active means activation above about 33%, passing the limit was not always enough;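 further: cells stimulated with NPY at EC10 then isoproterenol at EC100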
Target sequence (P25929 whole entry, looked up): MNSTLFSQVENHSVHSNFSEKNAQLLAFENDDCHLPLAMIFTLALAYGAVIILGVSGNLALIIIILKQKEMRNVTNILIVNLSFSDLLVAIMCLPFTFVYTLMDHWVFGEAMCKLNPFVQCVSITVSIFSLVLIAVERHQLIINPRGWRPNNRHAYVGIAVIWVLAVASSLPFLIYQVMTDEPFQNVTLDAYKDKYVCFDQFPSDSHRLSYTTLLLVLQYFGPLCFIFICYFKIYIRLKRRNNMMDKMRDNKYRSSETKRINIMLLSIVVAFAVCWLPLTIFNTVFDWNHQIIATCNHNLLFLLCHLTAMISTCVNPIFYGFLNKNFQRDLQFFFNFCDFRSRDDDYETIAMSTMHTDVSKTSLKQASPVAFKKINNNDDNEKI
WT yeast gro inh – growth inhibition of WT yeast, mitochondrial fusion screen; 2.1% of 190,000 active; inhibition, % at 10 µM; mitochondrial fusion phenotypic screen, WT strain; AID 1362; in the data active means inhibition above about 58%; tested in S. cerevisiae
NPY-Y1 antag – blocks the human neuropeptide Y Y1 receptor | inhibition, % at 3.6 µM | P25929 | HEK293-CNG Y1 cells, membrane potential fluorescence; NPY at EC95, then isoproterenol | 1% of 200,000 active | AID 1040;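 active means inhibition above the campaign mean inhibition of all tested compounds plus 3 SD, cut at about 20% in these data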
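material = HEK293 cells with Y1 receptor plus CNG channel | also added = NPY 25 nM then isoproterenol 1 µM plus Ro 20-1724 25 µM | schedule = dye 3 h, compound 60 min room temperature, stimulation 45 min | measured by = membrane potential fluorescence | benchmarks = high control isoproterenol alone, low control NPY with isoproterenol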
NPY-Y2 antag – NPY-Y2 (human) receptor antagonism; 0.99% of 140,000 active; inhibition, % at 2.7 µM; P49146; NPY-Y2 expressing cells, antagonist mode; in the data active means inhibition above about 17%
NPY1 antag ctr – counter-screen for NPY-Y2 antagonists: human NPY-Y1 antagonism; shares compounds with NPY-Y2 antag; cell-based NPY-Y1 antagonism counterscreen; inhibition, % at 3.6 µM; 19% of 710 active; in the data active means inhibition above about 20%;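 further: cells challenged with NPY then isoproterenol with cAMP sensed through a CNG channel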
NPY2 antag conf – confirmation of human neuropeptide Y receptor Y2 antagonists; HEK293 NPY-Y2 CNG channel, membrane potential fluorescence; inhibition, % at 2.8 µM; shares compounds with NPY-Y2 antag; 32% of 710 active;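 active means mean inhibition of triplicate wells above the hit cutoff set in the primary screen, cut at about 17% in these data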
RAM 5-FOA – restores 5-FOA growth of efflux-deficient yeast | S. cerevisiae efflux-deficient reporter strain, 5-FOA growth OD615, 2 days | shares compounds with RAM inhibit | max inhibition, % | 1,200 tested, under 10 active; call rule not given here
Of the large screens only hits and unclear results are named; the others gave an inactive call (follow-up assays come after a bar, where shown).

O=C(Nc1ccc(N2CCOCC2)cc1)C1CCN(S(=O)(=O)c2ccccc2F)CC1	none (no result: RAM inhibit, WT yeast gro inh, NPY-Y1 antag, NPY-Y2 antag)
Clc1cccc(CSc2nnc(-c3ccccn3)n2Cc2ccco2)c1	NPY-Y2 antag 20 | NPY1 antag ctr inactive | NPY2 antag conf inactive
Brc1ccc(CSc2nnc(-c3ccccn3)n2Cc2ccco2)cc1	NPY-Y2 antag 24 | NPY1 antag ctr inactive | NPY2 antag conf 26
CN1C(=O)N(C)C2(c3ccccc3)NC(=O)NC12c1ccccc1 (configuration not stated)	none
Cc1ccc(NC(=O)c2c(C(F)(F)F)nn(C)c2SCc2ccc(Cl)cc2)cc1C	RAM inhibit 11, NPY-Y2 antag 17 | NPY1 antag ctr inactive | NPY2 antag conf inactive
CCOc1ccc(S(=O)(=O)N2CCN(C(=S)NCc3ccccc3)CC2)cc1	none (no result: RAM inhibit, WT yeast gro inh, NPY-Y1 antag, NPY-Y2 antag)
O=[N+]([O-])c1ccc(-c2csc3[n+]2CCS3)cc1	WT yeast gro inh 72, NPY-Y2 antag 23 | NPY1 antag ctr inactive | NPY2 antag conf inactive
CSc1ccc(Cl)c(C(=O)NCCOc2cc(C)ccc2C(C)C)c1	RAM inhibit 13, WT yeast gro inh 62, NPY-Y2 antag 17 | NPY1 antag ctr inactive | NPY2 antag conf inactive | RAM 5-FOA inactive
O=C(c1cccs1)N1N=C(c2ccccc2)CC1c1ccccc1O (configuration not stated)	none (no result: NPY-Y2 antag)
CSc1nc(Oc2ccc3ccccc3c2)c2ccccc2n1	none
Cc1cccc(-c2noc(CN(C(=O)C(c3ccccc3)c3ccccc3)C(C)C)n2)c1	NPY-Y2 antag 17 | NPY1 antag ctr inactive | NPY2 antag conf inactive
CC(OC(=O)CCCc1nc2ccccc2s1)C(N)=O (configuration not stated)	none
CCN(CC)c1ccc(C(=O)OCC(=O)Nc2ccccc2-c2ccccc2)cc1	RAM inhibit 22, NPY-Y2 antag 21 | NPY1 antag ctr inactive | NPY2 antag conf inactive | RAM 5-FOA inactive
CC(C)c1ccc(-c2nnn(Cc3nc4ccccc4s3)n2)cc1	NPY-Y2 antag 23 | NPY1 antag ctr inactive | NPY2 antag conf 23
O=C(NCCc1c[nH]c2ccccc12)/C(=C/c1ccco1)NC(=O)c1ccco1	none (no result: NPY-Y2 antag)
CC1=CC(=C2C(=O)c3ccccc3C2=O)C=C(C)N1C	none
COc1ccc(NC(=O)COC(=O)c2ccc(O)cc2)c([N+](=O)[O-])c1	none (no result: NPY-Y2 antag)
O=C(Cc1ccc(Cl)cc1)NN1C(=O)c2ccccc2C1=O	none
c1ccc(CSc2nnc(-c3cccs3)n2Cc2ccco2)cc1	NPY-Y2 antag 19 | NPY1 antag ctr inactive | NPY2 antag conf inactive
COc1ccc(-c2nnc(NC(=O)CSc3ccccc3)s2)cc1OC	none
Cc1ccc(C(C(=O)NCc2ccco2)N(CCc2ccccc2)C(=O)Cn2nnc3ccccc32)o1 (configuration not stated)	NPY-Y2 antag 32 | NPY1 antag ctr 20 | NPY2 antag conf inactive
Cc1ccc(-c2nnc(/C=C/c3ccccc3)o2)cc1	NPY-Y2 antag 20 | NPY1 antag ctr inactive | NPY2 antag conf inactive
CCC(CC)C(=O)Nc1cccc(C(=O)Nc2ccc(OC)cc2[N+](=O)[O-])c1	none
CCNc1ccc2noc3c2c1C(=O)c1ccccc1-3	RAM inhibit 20, NPY2 pot ag 49, NPY-Y1 PAM-ag 72, NPY-Y2 antag 45 | NPY1 antag ctr inactive | NPY2 antag conf inactive | RAM 5-FOA inactive
Cc1ccc(NCc2nnc(SCC(=O)OC3CCCCC3)o2)c(C)c1	none
CCOc1nc(SCCOc2ccc(Cl)cc2Cl)nc(N(C)C)n1	NPY-Y2 antag 20 | NPY1 antag ctr inactive | NPY2 antag conf 44
O=C(NC1CCCC1)C(c1ccsc1)N(CCc1ccccc1)C(=O)Cc1cccs1 (configuration not stated)	NPY-Y2 antag 34 | NPY1 antag ctr 21 | NPY2 antag conf inactive
COC(=O)c1cccc(NC(=O)c2ccccc2)c1	none (no result: RAM inhibit, WT yeast gro inh, NPY-Y1 antag, NPY-Y2 antag)
